Reference: ChEMBL document CHEMBL4028828, “Syntheses of benzophenone-xanthone hybrid polyketides and their antibacterial activities” (2017)
In brackets after ≈: the same amount, converted by molar mass. Activity calls are given as the source filed them. The rule behind the calls is not given here.

How the values were obtained:
Assay type in all cases: functional
Klebsiella pneumoniae = assay: Antibacterial activity against Klebsiella pneumoniae NBRC 14940 after overnight incubation by microdilution method
Summary of the method: (§1)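 Broth microdilution MIC, modified Eloff method. Compounds were dissolved in DMSO (under 5%) and tested in duplicate. Two-fold serial dilution followed by overnight incubation at 37 °C. MIC is the lowest concentration inhibiting growth.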

Escherichia coli = assay: Antibacterial activity against Escherichia coli NBRC 102203 after overnight incubation by microdilution method; summary of the method: as §1
Bacillus subtilis = assay: Antibacterial activity against Bacillus subtilis NBRC 13719 after overnight incubation by microdilution method; summary of the method: as §1
Staphylococcus aureus = assay: Antibacterial activity against Staphylococcus aureus NBRC 100910 after overnight incubation by microdilution method; summary of the method: as §1
[1] = Bacillus subtilis, NBRC 13719, read-out: MIC
[2] = Staphylococcus aureus, NBRC 100910, read-out: MIC

| SMILES | Activity (Klebsiella pneumoniae) | Activity (Escherichia coli) | MIC (Bacillus subtilis) [µM] | MIC (Staphylococcus aureus) [µM] | MIC (Bacillus subtilis; [1]) [µM] | MIC (Staphylococcus aureus; [2]) [µM] |
| --- | --- | --- | --- | --- | --- | --- |
| COc1cc(OC)c(C(c2ccccc2)c2c(O)cc(O)c3c(=O)c4ccc(O)cc4oc23)cc1OC (stereo in doubt; (+)-2) [listing 1 of 2 here] | inactive | inactive | – | – | – | – |
| COc1cc(OC)c(C(c2ccccc2)c2c(O)cc(O)c3c(=O)c4c(O)cc(O)cc4oc23)cc1OC (single isomer, unassigned; (+)) [listing 1 of 2 here] | inactive | inactive | – | – | – | – |
| COc1cc(OC)c(C(c2ccccc2)c2c(O)cc(O)c3c(=O)c4ccccc4oc23)cc1OC (single isomer, unassigned; (+)) [listing 1 of 2 here] | inactive | inactive | – | – | – | – |
| COc1cc(OC)c(C(c2ccccc2)c2c(O)cc(O)c3c(=O)c4ccc(O)cc4oc23)cc1OC (racemic) [listing 1 of 2 here] | inactive | inactive | – | – | – | – |
| COc1cc(OC)c(C(c2ccccc2)c2c(O)cc(O)c3c(=O)c4c(O)cc(O)cc4oc23)cc1OC (single isomer, unassigned; (+)) [listing 2 of 2 here] | – | – | 50 (≈ 25.8 µg/mL) | 10 (≈ 5.17 µg/mL) | – | – |
| COc1cc(OC)c(C(c2ccccc2)c2c(O)cc(O)c3c(=O)c4c(O)cc(O)cc4oc23)cc1OC (single isomer, unassigned; (-)) [listing 1 of 2 here] | – | – | – | – | 100 (≈ 51.7 µg/mL) | 12.5 (≈ 6.46 µg/mL) |
| Oc1ccc(O)c(O)c1 | inactive | inactive | – | – | > 100 | > 100 |
| COc1cc(OC)c2c(=O)c3c(O)cc(OC)c(C(c4ccccc4)c4cc(OC)c(OC)cc4OC)c3oc2c1 (racemic) | inactive | inactive | – | – | > 100 | > 100 |
| COc1cc(OC)c(C(c2ccccc2)c2c(O)cc(O)c3c(=O)c4ccc(O)cc4oc23)cc1OC (racemic) [listing 2 of 2 here] | – | – | – | – | 12.5 (≈ 6.26 µg/mL) | – |
| COc1cc(OC)c(C(=O)c2ccccc2)cc1OC | inactive | inactive | – | – | > 100 | > 100 |
| O=c1c2ccc(O)cc2oc2cc(O)cc(O)c12 | inactive | inactive | – | – | > 100 | 100 (≈ 24.4 µg/mL) |
| COc1cc(O)c2c(=O)c3c(OC)cc(OC)cc3oc2c1 | inactive | inactive | – | – | > 100 | > 100 |
| COc1cc(OC)c(C(c2ccccc2)c2c(O)cc(O)c3c(=O)c4ccc(O)cc4oc23)cc1OC (stereo in doubt; (-)-2) [listing 1 of 2 here] | – | – | – | – | – | 10 (≈ 5.01 µg/mL) |
| COc1cc(OC)c(C(c2ccccc2)c2c(O)cc(O)c3c(=O)c4ccccc4oc23)cc1OC (racemic) [listing 1 of 2 here] | – | – | – | 25 (≈ 12.1 µg/mL) | > 100 | – |
| COc1cc(OC)c(C(c2ccccc2)c2c(O)cc(O)c3c(=O)c4c(O)cc(O)cc4oc23)cc1OC (single isomer, unassigned; (-)) [listing 2 of 2 here] | inactive | inactive | – | – | – | – |
| COc1cc(OC)c2c(=O)c3c(O)cc(O)cc3oc2c1 | inactive | inactive | – | – | > 100 | > 100 |
| O=c1c2c(O)cc(O)cc2oc2cc(O)cc(O)c12 | inactive | inactive | – | – | > 100 | 50 (≈ 13 µg/mL) |
| COc1cc(OC)c(C(c2ccccc2)c2c(O)cc(O)c3c(=O)c4ccc(O)cc4oc23)cc1OC (stereo in doubt; (-)-2) [listing 2 of 2 here] | inactive | inactive | – | – | – | – |
| COc1cc(OC)c(C(c2ccccc2)c2c(O)cc(O)c3c(=O)c4ccccc4oc23)cc1OC (racemic) [listing 2 of 2 here] | inactive | inactive | – | – | – | – |
| COc1cc(OC)c(C(c2ccccc2)c2c(O)cc(O)c3c(=O)c4ccccc4oc23)cc1OC (single isomer, unassigned; (+)) [listing 2 of 2 here] | – | – | – | 10 (≈ 4.85 µg/mL) | – | – |
| NC[C@H]1O[C@H](O[C@H]2[C@H](O)[C@@H](O[C@H]3O[C@H](CO)[C@@H](O)[C@H](N)[C@H]3O)[C@H](N)C[C@@H]2N)[C@H](N)[C@@H](O)[C@@H]1O [BEKANAMYCIN] | – | – | – | – | 1.25 (≈ 0.604 µg/mL) | 1.25 (≈ 0.604 µg/mL) |
| COc1cc(OC)c(C(O)c2ccccc2)cc1OC (stereo not drawn) | inactive | inactive | – | – | > 100 | > 100 |
| COc1cc(OC)c(C(c2ccccc2)c2c(O)cc(O)c3c(=O)c4c(O)cc(O)cc4oc23)cc1OC (racemic) | inactive | inactive | – | – | – | – |
| COc1cc(OC)c(C(c2ccccc2)c2c(O)cc(O)c3c(=O)c4ccccc4oc23)cc1OC (single isomer, unassigned; (-)) [listing 1 of 2 here] | – | – | – | 50 (≈ 24.2 µg/mL) | – | – |
| COc1cc(OC)c(C(c2ccccc2)c2c(O)cc(O)c3c(=O)c4ccccc4oc23)cc1OC (single isomer, unassigned; (-)) [listing 2 of 2 here] | inactive | inactive | – | – | – | – |
| O=c1c2ccccc2oc2cc(O)cc(O)c12 | inactive | inactive | – | – | > 100 | 100 (≈ 22.8 µg/mL) |
| COc1cc(OC)c2c(=O)c3c(O)cc(O)c(C(c4ccccc4)c4cc(OC)c(OC)cc4OC)c3oc2c1 (racemic) | inactive | inactive | – | – | > 100 | > 100 |
| COc1cc(OC)c(C(c2ccccc2)c2c(O)cc(O)c3c(=O)c4ccc(O)cc4oc23)cc1OC (stereo in doubt; (+)-2) [listing 2 of 2 here] | – | – | 10 (≈ 5.01 µg/mL) | – | – | – |
| CC1(C)S[C@@H]2[C@H](NC(=O)[C@H](N)c3ccccc3)C(=O)N2[C@H]1C(=O)O [AMPICILLIN] | – | – | – | – | 1.25 (≈ 0.437 µg/mL) | 1.25 (≈ 0.437 µg/mL) |
